Laboratory results from ChEMBL document CHEMBL3526151, “Reversible disulfide formation of the glutamate carboxypeptidase II inhibitor E2072 results in prolonged systemic exposures in vivo” (Drug Metab Dispos, 2012).

Key:
[1] = AUC(0 to last) in Sprague-Dawley rat at 10 mg/kg, iv administered as bolus injection measured under fasted conditions by LC-MS/MS analysis; type: ADME, organism-based; design: time 0 - last, dose 10 mg/kg, route intravenous; details: plasma
Outline: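 Male Sprague-Dawley rats (280–330 g), jugular vein cannulated, fasted overnight until 4 h post-dose. Single tail-vein bolus of 0.1, 1, 10 or 30 mg/kg in 50 mM HEPES buffered saline, pH 7.4. Blood drawn 0–24 h into heparin tubes containing NEM. Plasma quantified by LC-MS/MS after NEM derivatization. Noncompartmental analysis: AUClast by linear trapezoidal rule, Cl = dose/AUC0-∞. Mean ± S.D., n = 4–9.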

[2] = Phase 1 metabolic stability in rat liver microsomes assessed as compound remaining at 10 uM measured for 1 hr by LC-MS/MS analysis in absence of cofactors; type: ADME; details: read-out: Stability
Outline: (§1)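 Cofactor-free controls were run for each microsomal incubation: 0.5 mg/ml liver microsomes with 10 µM compound, omitting cofactors, so that cofactor-independent degradation could be measured. Samples were taken up to 1 h, quenched with acetonitrile containing internal standard, and the percent remaining was determined by LC-MS/MS.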

[3] = test system: Cynomolgus monkey; assay: AUC(0 to infinity) in cynomolgus monkey at 5 mg/kg, po by LC-MS/MS analysis; type: ADME, organism-based, Macaca fascicularis, Plasma; design: dose 5 mg/kg, route oral, time infinity; details: in vivo
Outline: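 Cynomolgus monkeys (n = 3) dosed orally at a nominal 5 mg/kg in TCEP-treated 50 mM HEPES solution. Blood taken via iliac or femoral arterial cannula up to 9 days into heparin/NEM tubes. Plasma analyzed by LC-MS/MS. Cl/F and Vd/F derived noncompartmentally.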

[4] = Phase 1 metabolic stability in human liver microsomes assessed as compound remaining at 10 uM measured for 1 hr by LC-MS/MS analysis; type: ADME; details: read-out: Stability
Outline: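 Liver microsomes (0.5 mg/ml) were incubated with 10 µM compound (final) in 100 mM potassium phosphate, pH 7.4. An NADPH-regenerating system was present: 1.3 mM NADPH, 3.3 mM glucose 6-phosphate, 3.3 mM MgCl2, 0.4 U/ml G6PDH and 50 µM sodium citrate. Runs were in duplicate, with samples taken up to 1 h and quenched with acetonitrile containing internal standard. Loss of compound was followed by LC-MS/MS.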

[5] = Metabolic stability in cynomolgus monkey plasma assessed as compound remaining at 5 to 10 uM after 1 hr by LC-MS/MS analysis; type: ADME, cell-free, Macaca fascicularis; details: read-out: Stability
Outline: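 Compound at 5 and 10 µM was incubated at 37°C in Sprague-Dawley rat or cynomolgus monkey plasma. Aliquots taken at 0, 30 and 60 min were quenched with acetonitrile and analyzed by LC-MS/MS. Percent remaining = analyte/internal-standard area ratio at time t divided by that at time 0.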

[6] = test system: Rattus norvegicus; assay: Analgesic activity in Sprague-Dawley rat chronic constriction injury model assessed as change in paw withdrawal latency at 10 mg/kg/day, po measured 11 days after drug treatment cessation (reference value: -2.77 +/-0.3 s); type: functional
[7] = test system: Cynomolgus monkey; assay: AUC(0 to infinity) in cynomolgus monkey at 5 mg/kg, iv administered as bolus injection by LC-MS/MS analysis; type: ADME, organism-based, Macaca fascicularis, Plasma; design: time infinity, dose 5 mg/kg, route intravenous; details: in vivo
Outline: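 Cynomolgus monkeys (n = 3) given a 5 mg/kg intravenous bolus via cephalic or saphenous vein. Dosing solution in 50 mM HEPES, TCEP-treated. Arterial cannula blood collected up to 9 days into heparin/NEM tubes. Plasma assayed by LC-MS/MS. Noncompartmental analysis.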

[8] = Half life in Sprague-Dawley rat at 30 mg/kg, iv administered as bolus injection measured under fasted conditions by LC-MS/MS analysis; type: ADME, organism-based; design: dose 30 mg/kg, route intravenous; details: in vivo
[9] = Protein binding in cynomolgus monkey serum at 10 uM after 1 hr by LC-MS/MS analysis; type: ADME, Macaca fascicularis; details: read-out: PB (converted)
Outline: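 Serum from the named species spiked to 10 μM and held 1 h at 37°C, then ultrafiltered through a 5000 Da cutoff device (45 min, 37°C, 1800g). Filtrate and unfiltered serum extracted and measured by LC-MS/MS; % bound = 100 − (Cu/Cs × 100).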

[10] = Apparent oral clearance in Sprague-Dawley rat at 10 mg/kg, po administered via gavage measured under fed conditions by LC-MS/MS analysis; type: ADME, organism-based; design: dose 10 mg/kg, route oral; details: in vivo
Outline: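 Nonfasted male Sprague-Dawley rats given a single 10 mg/kg oral dose in 50 mM HEPES buffered saline, pH 7.4. Plasma collected 0.25–24 h into heparin/NEM tubes and assayed by LC-MS/MS. Noncompartmental parameters derived, including Cl/F and Vd/F. Mean ± S.D., n = 6–9.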

[11] = Half life in Sprague-Dawley rat at 10 mg/kg, po administered via gavage measured under fed conditions by LC-MS/MS analysis; type: ADME, organism-based; design: dose 10 mg/kg, route oral; details: in vivo
[12] = Cmax in Sprague-Dawley rat at 30 mg/kg, po administered via gavage measured under fasted conditions by LC-MS/MS analysis; type: ADME, organism-based; design: dose 30 mg/kg, route oral; details: in vivo
Outline: (§2)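 Fasted male Sprague-Dawley rats (280–330 g) received 0.1, 1, 10 or 30 mg/kg by oral gavage in 50 mM HEPES buffered saline, pH 7.4. Blood drawn at 0.25–24 h into heparin/NEM tubes; plasma analyzed by LC-MS/MS. Cmax taken as observed. AUC by linear trapezoidal rule with extrapolation by λz. Cl/F and Vd/F reported. Mean ± S.D., n = 4–9.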

[13] = Phase 2 metabolic stability in dog liver microsomes assessed as compound remaining at 10 uM measured for 1 hr by LC-MS/MS analysis in absence of cofactors; type: ADME, Canis lupus familiaris; details: read-out: Stability; outline: as §1
[14] = Tmax in Sprague-Dawley rat at 10 mg/kg, po administered via gavage measured under fasted conditions by LC-MS/MS analysis; type: ADME, organism-based; design: dose 10 mg/kg, route oral; details: in vivo
Outline: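 Jugular-cannulated male Sprague-Dawley rats, 280–330 g, fasted overnight to 4 h post-dose. Single dose in 50 mM HEPES-buffered saline pH 7.4, by oral gavage or as tail-vein i.v. bolus. Blood into heparin/NEM tubes at 0–24 h. Plasma measured by LC-MS/MS; noncompartmental analysis; Tmax observed; Vd = dose/(AUCinf·λz).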

[15] = AUC(0 to infinity) in Sprague-Dawley rat at 30 mg/kg, po administered via gavage measured under fasted conditions by LC-MS/MS analysis; type: ADME, organism-based; design: time infinity, dose 30 mg/kg, route oral; details: plasma; outline: as §2
[16] = Half life in Sprague-Dawley rat at 1 mg/kg, iv administered as bolus injection measured under fasted conditions by LC-MS/MS analysis; type: ADME, organism-based; design: dose 1 mg/kg, route intravenous; details: in vivo

Question: What does the source list for `O=C(O)c1cccc(-c2cccc(CCS)c2C(=O)O)c1`?
Answer: AUC(0-t) [1]: 90200 ng·h/mL; remaining at 1 h, 10 µM [2]: > 90%; AUC [3]: 24935.6 ng·h/mL; remaining at 1 h, 10 µM [4]: > 90%; remaining at 1 h, up to 10 µM [5]: > 90%; Time [6]: -1.9 s; AUC [7]: 63622.1 ng·h/mL; half-life [8]: 244 min; fraction unbound at 1 h, 10 µM [9]: 0.101; CL/F [10]: 5 mL/min/kg; half-life [11]: 165 min; Cmax [12]: 13000 ng/mL; remaining at 1 h, 10 µM [13]: > 90%; Tmax [14]: 1.03 h; AUC(0-inf) [15]: 76600 ng·h/mL; half-life [16]: 195 min
